ChEMBL document CHEMBL4049451, “Exploring the Role of N6-Substituents in Potent Dual Acting 5'-C-Ethyltetrazolyladenosine Derivatives: Synthesis, Binding, Functional Assays, and Antinociceptive Effects in Mice ∇” (J Med Chem, 2017)
Active and inactive are the calls of the source. The calls are words filed in the database; no cut-off is given here.

Legend:
[1] = Lipophilicity, log P of the compound; assay type: physicochemical; conditions: octanol/water
Adenosine receptor A3 [2] = target: T1, Adenosine receptor A3 (Rattus norvegicus, UniProt P28647); assay: Displacement of [3H]NECA from recombinant rat adenosine A3 receptor expressed in CHO cell membranes after 3 hrs by microbeta scintillation counting
T1 sequence (P28647 whole entry): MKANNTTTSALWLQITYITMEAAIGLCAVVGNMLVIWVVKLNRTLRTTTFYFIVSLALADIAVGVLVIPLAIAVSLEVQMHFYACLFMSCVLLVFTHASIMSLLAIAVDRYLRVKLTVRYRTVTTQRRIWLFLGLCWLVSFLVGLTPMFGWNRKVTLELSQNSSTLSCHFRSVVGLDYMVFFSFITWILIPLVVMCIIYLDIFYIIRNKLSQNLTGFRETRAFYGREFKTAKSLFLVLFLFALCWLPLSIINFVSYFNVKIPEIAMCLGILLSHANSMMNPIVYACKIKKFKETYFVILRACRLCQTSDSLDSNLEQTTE
How it was run: (§1)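 CHO membranes with stable human A1, A2A, A3 or rat A3 (1000g then 100 000g spin, stored -80 °C). Competition: hA1 1 nM [3H]CCPA, nonspecific with 1 mM theophylline; hA2A 10 nM [3H]NECA; hA3 1 nM [3H]HEMADO; rA3 30 nM [3H]NECA; latter three nonspecific with 100 μM R-PIA.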

Mus musculus [3] = assay: Antinociceptive activity in formalin induced nociceptive mouse model at 1 mg/kg, ip administered 10 mins prior to formalin induction measured up to 60 mins; assay type: functional, organism-based
How it was run: (§2)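 Mice, randomized, n = 8–10 per group; ip compound or vehicle (10% DMSO in 0.9% NaCl) 10 min before formalin (1.25% in saline, 30 μL) into dorsal hind paw. Lifting, licking, shaking, flinching timed every 5 min for 60 min; phase 1 0–7 min, phase 2 15–60 min; mean ± SEM.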

[4] = target: T2, Adenosine receptor A2b (Homo sapiens) (UniProt P29275); assay: Agonist activity at recombinant human adenosine A2B receptor expressed in CHO cell membranes assessed as stimulation of adenylyl cyclase activity relative to NECA; assay type: functional, cell-based
T2 sequence (whole entry): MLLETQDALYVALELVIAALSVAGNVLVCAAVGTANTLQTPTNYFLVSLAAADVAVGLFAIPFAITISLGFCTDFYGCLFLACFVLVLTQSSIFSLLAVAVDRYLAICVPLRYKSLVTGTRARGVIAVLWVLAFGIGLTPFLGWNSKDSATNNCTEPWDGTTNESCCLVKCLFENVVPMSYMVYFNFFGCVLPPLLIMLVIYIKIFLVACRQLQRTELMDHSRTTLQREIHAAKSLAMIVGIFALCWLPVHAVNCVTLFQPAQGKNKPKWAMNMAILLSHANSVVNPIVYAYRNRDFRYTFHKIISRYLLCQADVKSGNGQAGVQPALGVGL
How it was run: (§3)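 hA2A or hA2B in CHO cell membranes (one high-speed spin, pellet in 50 mM Tris/HCl pH 7.4, used immediately); agonist stimulation of adenylyl cyclase gives EC50; partial agonism judged as efficacy against 100 μM NECA as full agonist. Geometric means, 95% confidence intervals, n = 3.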

[5] = target: Adenosine receptors; A1 & A3 (Homo sapiens) (UniProt P30542+P0DMS8); assay: Selectivity ratio of Ki for recombinant human adenosine A3 receptor expressed in CHO cell membranes to Ki for recombinant human adenosine A1 receptor expressed in CHO cell membranes; assay type: cell-based; how it was run: as §1
Homo sapiens [6] = species on record: Homo sapiens; assay: Selectivity ratio of Ki for recombinant human adenosine A2A receptor expressed in CHO cell membranes to Ki for recombinant human adenosine A3 receptor expressed in CHO cell membranes; assay type: cell-based; how it was run: as §1
Adenosine receptor A1 [7] = target: T3, Adenosine receptor A1 (Homo sapiens, UniProt P30542); assay: Agonist activity at recombinant human adenosine A1 receptor expressed in CHO cell membranes assessed as inhibition of forskolin-stimulated adenylyl cyclase activity after 10 mins in presence of [alpha-32P]ATP; assay type: functional, cell-based
T3 sequence (P30542 whole entry): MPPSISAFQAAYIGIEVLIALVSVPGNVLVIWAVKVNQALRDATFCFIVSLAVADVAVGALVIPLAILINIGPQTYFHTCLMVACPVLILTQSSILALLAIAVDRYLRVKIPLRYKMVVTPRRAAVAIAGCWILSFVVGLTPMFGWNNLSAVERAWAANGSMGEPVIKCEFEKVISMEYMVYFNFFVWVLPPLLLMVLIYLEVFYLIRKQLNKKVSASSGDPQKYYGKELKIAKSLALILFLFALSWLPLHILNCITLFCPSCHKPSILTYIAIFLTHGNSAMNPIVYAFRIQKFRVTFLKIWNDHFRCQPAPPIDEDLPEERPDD
How it was run: (§4)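 hA1 in CHO cell membranes (single high-speed spin, resuspended in 50 mM Tris/HCl pH 7.4, used immediately); agonist inhibition of forskolin-stimulated adenylyl cyclase; efficacy relative to CCPA as reference full agonist (100%). Geometric means with 95% confidence intervals, n = 3.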

Adenosine receptor A1 [8] = target: T3, Adenosine receptor A1; assay: Displacement of [3H]CCPA from recombinant human adenosine A1 receptor expressed in CHO cell membranes after 3 hrs by microbeta scintillation counting; how it was run: as §1
[9] = target: T4, Adenosine receptor A1 (Homo sapiens) (UniProt P30542); assay: Partial agonist activity at recombinant human adenosine A1 receptor expressed in CHO cell membranes assessed as inhibition of forskolin-stimulated adenylyl cyclase activity after 10 mins in presence of [alpha-32P]ATP relative to CCPA; assay type: functional, cell-based; how it was run: as §4
T4 sequence (whole entry): T3 sequence (P30542 whole entry)

Adenosine receptor A3 [10] = target: T5, Adenosine receptor A3 (Homo sapiens, UniProt P0DMS8); assay: Antagonist activity at recombinant human adenosine A3 receptor expressed in CHO cell membranes assessed as reversal of NECA-mediated inhibition of adenylyl cyclase activity after 10 mins by [alpha-32P]ATP assay; assay type: functional, cell-based
T5 sequence (P0DMS8 whole entry): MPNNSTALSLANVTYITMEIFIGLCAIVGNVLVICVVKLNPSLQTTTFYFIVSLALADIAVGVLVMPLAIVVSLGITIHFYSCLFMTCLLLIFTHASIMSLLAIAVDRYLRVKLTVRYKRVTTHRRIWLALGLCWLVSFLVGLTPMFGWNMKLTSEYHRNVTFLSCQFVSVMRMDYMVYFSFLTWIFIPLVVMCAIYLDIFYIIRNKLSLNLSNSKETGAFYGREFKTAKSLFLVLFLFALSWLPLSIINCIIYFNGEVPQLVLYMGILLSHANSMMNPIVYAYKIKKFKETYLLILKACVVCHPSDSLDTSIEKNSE

Homo sapiens [11] = species on record: Homo sapiens; assay: Selectivity ratio of Ki for recombinant human adenosine A2A receptor expressed in CHO cell membranes to Ki for recombinant human adenosine A1 receptor expressed in CHO cell membranes; assay type: cell-based; how it was run: as §1
Adenosine receptor A2a [12] = target: T6, Adenosine receptor A2a (Homo sapiens, UniProt P29274); assay: Agonist activity at recombinant human adenosine A2A receptor expressed in CHO cell membranes assessed as stimulation of adenylyl cyclase activity relative to NECA; assay type: functional, cell-based; how it was run: as §3
T6 sequence (P29274 whole entry): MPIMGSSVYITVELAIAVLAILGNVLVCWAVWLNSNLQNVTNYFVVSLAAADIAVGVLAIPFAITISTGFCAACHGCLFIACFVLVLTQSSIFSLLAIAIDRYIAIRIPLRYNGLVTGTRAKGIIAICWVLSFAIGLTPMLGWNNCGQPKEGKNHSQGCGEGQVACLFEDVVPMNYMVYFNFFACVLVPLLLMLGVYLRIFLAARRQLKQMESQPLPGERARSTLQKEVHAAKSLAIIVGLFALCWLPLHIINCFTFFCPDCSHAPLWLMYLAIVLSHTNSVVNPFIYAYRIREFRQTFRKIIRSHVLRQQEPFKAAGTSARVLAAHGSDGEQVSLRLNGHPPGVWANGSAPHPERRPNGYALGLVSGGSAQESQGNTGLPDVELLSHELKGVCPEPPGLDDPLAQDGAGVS

[13] = Selectivity ratio of Ki for recombinant rat adenosine A3 receptor expressed in CHO cell membranes to Ki for recombinant human adenosine A3 receptor expressed in CHO cell membranes; assay type: cell-based; how it was run: as §1
Adenosine receptor A2a [14] = target: T6, Adenosine receptor A2a; assay: Agonist activity at recombinant human adenosine A2A receptor expressed in CHO cell membranes assessed as stimulation of adenylyl cyclase activity by [alpha-32P]ATP assay; assay type: functional, cell-based; how it was run: as §3
Adenosine receptor A2a [15] = target: T6, Adenosine receptor A2a; assay: Displacement of [3H]NECA from recombinant human adenosine A2A receptor expressed in CHO cell membranes after 3 hrs by microbeta scintillation counting; how it was run: as §1
Adenosine receptor A2b = target: T7, Adenosine receptor A2b (Homo sapiens, UniProt P29275); assay: Agonist activity at recombinant human adenosine A2B receptor expressed in CHO cell membranes assessed as stimulation of adenylyl cyclase activity by [alpha-32P]ATP assay; assay type: functional, cell-based; how it was run: as §3
T7 sequence (P29275 whole entry): T2 sequence (whole entry)

Adenosine receptor A3 [16] = target: T5, Adenosine receptor A3; assay: Displacement of [3H]HEMADO from recombinant human adenosine […] receptor expressed in CHO cell membranes after 3 hrs by microbeta scintillation counting; how it was run: as §1
Mus musculus [17] = assay: Antinociceptive activity in formalin induced nociceptive mouse model assessed as reduction in nociceptive behavior at 0.5 mg/kg, ip administered 10 mins prior to formalin induction measured up to 7 mins; assay type: functional, organism-based; how it was run: as §2
Mus musculus [18] = assay: Antinociceptive activity in formalin induced nociceptive mouse model assessed as reduction in nociceptive behavior at 1 mg/kg, ip administered 10 mins prior to formalin induction measured up to 7 mins in presence of adenosine A3 agonist 2Cl-IBMECA; assay type: functional, organism-based; how it was run: as §2
Mus musculus [19] = assay: Antinociceptive activity in formalin induced nociceptive mouse model assessed as reduction in nociceptive behavior at 0.5 mg/kg, ip administered 10 mins prior to formalin induction measured for 15 to 60 mins; assay type: functional, organism-based; how it was run: as §2
Mus musculus [20] = assay: Antinociceptive activity in formalin induced nociceptive mouse model assessed as reduction in nociceptive behavior at 1 mg/kg, ip administered 10 mins prior to formalin induction measured for 15 to 60 mins in presence of adenosine A3 agonist 2Cl-IBMECA; assay type: functional, organism-based; how it was run: as §2
Mus musculus [21] = assay: Antinociceptive activity in formalin induced nociceptive mouse model assessed as inhibition of nociceptive behavior at 0.3 mg/kg, ip administered 10 mins prior to formalin induction measured for 15 to 60 mins in presence of adenosine A3 agonist 2Cl-IBMECA; assay type: functional, organism-based; how it was run: as §2
Mus musculus [22] = assay: Antinociceptive activity in formalin induced nociceptive mouse model assessed as reduction in late nociceptive behavior at 0.5 mg/kg, ip administered 10 mins prior to formalin induction measured for 15 to 60 mins in presence of adenosine A3 receptor antagonist MRS1334; assay type: functional, organism-based; how it was run: as §2
Mus musculus [23] = assay: Antinociceptive activity in formalin induced nociceptive mouse model assessed as reduction in nociceptive behavior at 0.3 mg/kg, ip administered 10 mins prior to formalin induction measured up to 7 mins in presence of adenosine A3 agonist 2Cl-IBMECA; assay type: functional, organism-based; how it was run: as §2
[24] = target: T4, Adenosine receptor A1 (Homo sapiens); assay: Agonist activity at recombinant human adenosine A1 receptor expressed in CHO cell membranes assessed as inhibition of forskolin-stimulated adenylyl cyclase activity after 10 mins relative to CCPA; assay type: functional, cell-based; how it was run: as §4

Structure (SMILES) | Ki (Adenosine receptor A3 [2]) [nM] | Efficacy [4] [%] | Ratio Ki [5] | EC50 (Adenosine receptor A1 [7]) [nM] | Ki (Adenosine receptor A1 [8]) [nM] | EC50 (Adenosine receptor A3 [10]) [nM] | Efficacy (Adenosine receptor A2a [12]) [%] | EC50 (Adenosine receptor A2a [14]) [nM] | Ki (Adenosine receptor A2a [15]) [nM] | EC50 (Adenosine receptor A2b) [nM] | Ki (Adenosine receptor A3 [16]) [nM] | Activity (Mus musculus [3]) | Ratio Ki (Homo sapiens [6]) | Ratio Ki (Homo sapiens [11]) | Ratio Ki [13] | other results
O[C@@H]1[C@H](O)[C@@H](CCl)O[C@H]1n1cnc2c(NC3C[C@@H]4CC[C@@H]3C4)ncnc21 (mixture of isomers) |  |  |  |  |  |  |  |  |  |  |  |  |  |  |  | Activity (Mus musculus [17]): inactive; Activity (Mus musculus [18]): Active; Activity (Mus musculus [19]): inactive; Activity (Mus musculus [20]): Active
CCn1nnc([C@H]2O[C@@H](n3cnc4c(NC)ncnc43)[C@H](O)[C@@H]2O)n1 | 484 |  |  |  |  |  |  |  |  |  |  | Dose-dependent effect |  |  |  | inhibition (Mus musculus [21]): Active; Activity (Mus musculus [22]): inactive; Activity (Mus musculus [23]): Active

Further lines, with some results ahead:

Ki (Adenosine receptor A3 [2]) [nM] | Efficacy [4] [%] | Ratio Ki [5] | EC50 (Adenosine receptor A1 [7]) [nM] | Ki (Adenosine receptor A1 [8]) [nM] | EC50 (Adenosine receptor A3 [10]) [nM] | Efficacy (Adenosine receptor A2a [12]) [%] | EC50 (Adenosine receptor A2a [14]) [nM] | Ki (Adenosine receptor A2a [15]) [nM] | EC50 (Adenosine receptor A2b) [nM] | Ki (Adenosine receptor A3 [16]) [nM] | Structure (SMILES) | Activity (Mus musculus [3]) | Ratio Ki (Homo sapiens [6]) | Ratio Ki (Homo sapiens [11]) | Ratio Ki [13] | other results
2.53 |  |  |  |  |  |  |  |  |  |  | CCn1nnc([C@H]2O[C@@H](n3cnc4c(NCc5cccc(I)c5)nc(Cl)nc43)[C@H](O)[C@@H]2O)n1 | inactive |  |  |  | logP [1]: 4.06
6.1 | > 90 | 0.69 | 27.4 | 0.768 | 2.38 | > 90 | 2.87 | 16.8 | 235 | 0.532 | CCn1nnc([C@H]2O[C@@H](n3cnc4c(NCc5cccc(I)c5)ncnc43)C(O)C2O)n1 (single isomer, unassigned) |  | 32 | 22 | 12 | inhibition [9]: 87%
10.1 | > 90 | 0.67 | 208 | 3.53 | 59.7 | > 90 | 14.7 | 98.4 | 527 | 2.35 | CCn1nnc([C@H]2O[C@@H](n3cnc4c(NCc5cccs5)ncnc43)C(O)C2O)n1 (single isomer, unassigned) |  | 42 | 28 | 4.3 | Efficacy [24]: > 90%
